Reference: ChEMBL document CHEMBL1148991, “Antifungal flavonoids from Hildegardia barteri” (J Nat Prod, 2005)
Converted amounts (≈) assume the structure as drawn.

Legend:
Format in all cases: functional, organism-based
[1] = test system: Nakaseomyces glabratus; test: Antifungal activity against polyene-resistant Candida glabrata by broth microdilution assay
Procedure, shortened: (§1)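 Follow-up panel of recent drug-resistant and drug-sensitive clinical Candida isolates, tested alongside quality control strains C. krusei ATCC 6258 and C. parapsilopsis ATCC 22019.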

[2] = test system: Pichia kudriavzevii; test: Antifungal activity against azole-resistant Candida krusei by broth microdilution assay; procedure, shortened: as §1
[3] = test system: Candida albicans; test: Antifungal activity against polyene-resistant Candida albicans by broth microdilution assay; procedure, shortened: as §1
[4] = test system: Candida albicans; test: Antifungal activity against azole-resistant Candida albicans by broth microdilution assay; procedure, shortened: as §1
[5] = test system: Nakaseomyces glabratus; test: Antifungal activity against azole-resistant Candida glabrata by broth microdilution assay; procedure, shortened: as §1
[6] = test system: Candida albicans; test: Antifungal activity against azole-sensitive Candida albicans by broth microdilution assay; procedure, shortened: as §1

## Oc1cc2c(cc1O)[C@@H]1Oc3cc4c(cc3[C@@H]1CO2)OCO4
[1]
  IC50: 32 µg/mL (≈ 107 µM)
[2]
  IC50: 128 µg/mL (≈ 426 µM)
[3]
  IC50: 128 µg/mL (≈ 426 µM)
[4]
  IC50: 32 µg/mL (≈ 107 µM)
[5]
  IC50: 32 µg/mL (≈ 107 µM)
[6]
  IC50: 128 µg/mL (≈ 426 µM)

## C[C@@H]1[C@H](O)[C@@H](C)/C=C/C=C/C=C/C=C/C=C/C=C/C=C/[C@H](O[C@@H]2O[C@H](C)[C@@H](O)[C@H](N)[C@@H]2O)C[C@@H]2O[C@](O)(C[C@@H](O)C[C@@H](O)[C@H](O)CC[C@@H](O)C[C@@H](O)CC(=O)O[C@H]1C)C[C@H](O)[C@H]2C(=O)O [AMPHOTERICIN B]
[1]
  IC50: 4 µg/mL (≈ 4.33 µM)
[3]
  IC50: 3 µg/mL (≈ 3.25 µM)

## Cc1c(O)c(C)c2c(c1O)C(=O)C[C@@H](c1ccc(O)cc1)O2 [FARREROL]
[1]
  IC50: > 32 µg/mL
[2]
  IC50: > 32 µg/mL
[3]
  IC50: > 32 µg/mL
[4]
  IC50: > 32 µg/mL
[5]
  IC50: > 32 µg/mL
[6]
  IC50: > 32 µg/mL

## OC(Cn1cncn1)(Cn1cncn1)c1ccc(F)cc1F [FLUCONAZOLE]
[2]
  IC50: 128 µg/mL (≈ 418 µM)
[4]
  IC50: 256 µg/mL (≈ 836 µM)
[5]
  IC50: 256 µg/mL (≈ 836 µM)
[6]
  IC50: 0.12 µg/mL (≈ 0.392 µM)

## COc1cc2c(cc1O)C[C@H](c1cc3c(cc1O)OCO3)CO2 [HILDEGARDIOL]
[1]
  IC50: > 128 µg/mL
[2]
  IC50: > 128 µg/mL
[3]
  IC50: > 128 µg/mL
[4]
  IC50: ≥ 64 µg/mL
[5]
  IC50: ≥ 64 µg/mL
[6]
  IC50: > 128 µg/mL

## C[C@@H](c1ncncc1F)[C@](O)(Cn1cncn1)c1ccc(F)cc1F [VORICONAZOLE]
[2]
  IC50: 1 µg/mL (≈ 2.86 µM)
[4]
  IC50: 4 µg/mL (≈ 11.5 µM)
[5]
  IC50: 8 µg/mL (≈ 22.9 µM)
[6]
  IC50: 0.007 µg/mL (≈ 0.02 µM)
